Screens (PubChem)
The list is not random: actives were taken first. Their share in the collection is about 4.6%.
TAAR1 antagonist – antagonists of human TAAR1; 360,000 compounds, 1.5% hits; Q96RJ0; AID 624466; inhibition, % at 3 µM; CHO RD-HGA16 TAAR1, Fluo-8 calcium fluorescence, antagonist;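 active = inhibition above a per-plate cutoff, the mean inhibition of test compounds on that plate plus 3 SD, cut at about 49% in these data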;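 also: 0% = DMSO plus EC80 beta-PEA response and 100% = DMSO alone without agonist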
Target sequence (Q96RJ0 whole entry, looked up): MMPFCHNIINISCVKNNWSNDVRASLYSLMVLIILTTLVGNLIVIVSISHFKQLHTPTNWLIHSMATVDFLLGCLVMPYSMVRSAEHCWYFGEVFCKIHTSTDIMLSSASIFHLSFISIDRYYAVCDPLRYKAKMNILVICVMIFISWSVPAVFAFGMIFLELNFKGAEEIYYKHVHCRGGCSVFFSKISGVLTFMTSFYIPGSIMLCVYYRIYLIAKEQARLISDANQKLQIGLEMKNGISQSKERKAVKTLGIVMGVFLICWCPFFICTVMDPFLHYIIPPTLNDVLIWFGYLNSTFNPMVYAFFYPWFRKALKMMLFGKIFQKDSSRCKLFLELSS
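Test system – hTAAR1-expressing CHO RD-HGA16 cells, Gα16-coupled · Also added – β-PEA at EC80 concentration, post-compound challenge · Compound – 3 µM, single point · Incubation – dye loading 75 min at 37 °C, then 30 min room temperature · Measured by – Fluo-8 intracellular calcium dye fluorescence, real-time kinetic reads · Benchmarks – vehicle and agonist controls · Replicates – singlicate, one well per test compound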
GPR7 antagonist – blocks human GPR7 receptor signaling | GPR7-expressing cells, fluorescence antagonist assay | P48145 | 290,000 compounds, 1.1% hits | inhibition, % at 4.4 µM | AID 1861; in the data active = inhibition above about 16%, passing the limit was not always enough;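 also: cells stimulated with the agonist NPW; 0% = agonist with vehicle and 100% = vehicle without agonist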
TAAR1 agonist – human TAAR1 agonism; activation, % at 3 µM; CHO RD-HGA16 TAAR1, Fluo-8 calcium fluorescence; vehicle wells 0%, saturating PEA agonist 100%; Q96RJ0; AID 624467; 360,000 compounds, 0.99% hits;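 active = activation above the mean activation of all test compounds in the run plus 3 SD, cut at about 38% in these data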
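Benchmarks: low control DMSO, high control PEA (EC100); System: CHO RD-HGA16 cells carrying human TAAR1 plus Gα16; Detection: Fluo-8 fluorescence, 5 s baseline then 140 s kinetic read; Schedule: 17-24 h plating, Fluo-8 75 min 37 °C, 30 min RT; Read-out basis: % activation from peak over basal fluorescence ratio, DMSO-to-PEA scaled.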
CHO parental Ca – signal in parental CHO cells, OX1R antagonist counter-screen | AID 463079 | inhibition, % at 5.6 µM | 330,000 compounds, 0.63% hits | parental CHO-K1, ATP-induced calcium, Fluo-8 fluorescence;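 active = inhibition above that plate's mean sample inhibition plus 3 SD, cut at about 26% in these data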;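 also: 0% = ATP-challenged DMSO wells and 100% = DMSO wells without ATP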
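Material: parental CHO cells / Compound: single nominal dose of 5.6 µM per compound / Signal: Fluo-8 fluorescence / Replicates: singlicate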
OX1R antag-1 – human HCRTR1 antagonism | O43613 | CHO/OX1R cells, Fluo-8 calcium fluorescence, orexin A | AID 434989 | inhibition, % at 5 µM | 330,000 compounds, 0.43% hits;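 active = inhibition above its plate's threshold, mean inhibition of all tested compounds on the plate plus 3 SD, cut at about 37% in these data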;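 also: 0% = orexin A challenge wells and 100% = SB-334867-A antagonist wells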
OX1R antag-2 – blocks the human orexin 1 receptor; O43613; OX1R-expressing cells, FRET antagonist read-out; inhibition, % at 6.6 µM; 330,000 compounds, 1.8% hits; in the data active = inhibition mostly above about 38%, no sharp cut-off; inactive = mostly below about 40%;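 also: 0% = agonist challenge alone and 100% = reference antagonist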
OX1R Ca confirm – confirmation of human orexin 1 receptor antagonists; 1,100 compounds, 38% hits; inhibition, % at 5 µM; CHO/OX1R cells, orexin A calcium Fluo-8 fluorescence; shares compounds with OX1R antag-1; in the data active = inhibition above about 29%;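 also: 0% = agonist challenge alone and 100% = reference antagonist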
CHO Ca triplic – signal in parental CHO cells, OX1R antagonist counter-screen; shares compounds with OX1R antag-1; 1,100 compounds, 9.3% hits; inhibition, % at 5.6 µM; parental CHO-K1, ATP-induced calcium, Fluo-8 fluorescence;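 active = inhibition above a per-plate limit, the mean inhibition of that plate's test compounds plus 3 SD, cut at about 25% in these data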;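 also: 0% = ATP challenge with DMSO and 100% = DMSO without ATP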
OX1R HTRF confirm – confirmation of human orexin 1 receptor antagonists, HTRF format. shares compounds with OX1R antag-2. OX1R-expressing cells, HTRF antagonist assay. inhibition, % at 6.6 µM. 1,800 compounds, 49% hits; in the data active = inhibition above about 55%;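 also: CHO cells expressing OX1R stimulated with orexin A at about EC80; 0% = agonist challenge alone and 100% = reference antagonist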
CHO-K1 HTRF cnt – counter-screen for OX1R antagonists: effect in parental CHO-K1 cells. shares compounds with OX1R antag-2. HTRF counterscreen. inhibition, % at 6.6 µM. 1,800 compounds, 48% hits; in the data active = inhibition above about 17%;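 also: 0% = agonist challenge with vehicle and 100% = vehicle alone without agonist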
* = called active by the depositor; . = no result given.

SMILES	TAAR1 antagonist	GPR7 antagonist	TAAR1 agonist	CHO parental Ca	OX1R antag-1	OX1R antag-2	OX1R Ca confirm	CHO Ca triplic	OX1R HTRF confirm	CHO-K1 HTRF cnt
Cc1ccc(S(=O)(=O)N2C3CC(c4ccccc4)N(S(=O)(=O)c4cccc(Cl)c4)CC3C(=O)C[C@H]2c2ccccc2)cc1 (some centres undefined)	-2	.	0	.	.	.	.	.	.	.
O=C(COC(=O)c1cc(-c2cccc(Br)c2)nc2ccccc12)NCC1CCCO1 (centres undefined)	35	-2	6	-18	44*	86*	40*	-5	68*	12
Nn1c(-c2cccs2)nc2sc3c(c2c1=O)CCCC3	30	-9	14	-31	45*	111*	20	5	81*	6
CC[C@]12c3[nH]c4cc(-c5ccco5)ccc4c3CCN1C(=O)[C@@H](CC(=O)NC/C=C(\C)CCC=C(C)C)C[C@@H]2C(=O)N1CCN(C(=O)c2ccco2)CC1	.	.	.	-14	94*	58*	74*	-2	76*	0
Cc1cc(C)nc(NC(=O)CSc2nc3ccccc3s2)n1	-11	5	12	-11	43*	98*	42*	-8	82*	-1
COc1ccc(OC)c(S(=O)(=O)N2CCCC(C(=O)NC3CC3)C2)c1 (centres undefined)	0	.	10	.	.	.	.	.	.	.
CCN(CC(=O)Nc1cc(Cl)ccc1C)CC(=O)NC1CC1	-6	.	2	.	.	.	.	.	.	.
O=[N+]([O-])c1ccc(-c2cnc(SC(c3ccccc3)c3ccccc3)[nH]2)cc1	38	18	0	17	37	54*	18	12	68*	12
O=S(=O)(O)c1cc(O)c2c(O)c(N=Nc3cc(Cl)ccc3O)c(S(=O)(=O)O)cc2c1	.	-2	.	-9	-1	42	.	.	.	.
Cc1ccc2nc(SCC(=O)c3c(C)[nH]c4ccccc34)[nH]c2c1	28	-3	9	-11	32	89*	29*	-5	78*	-1
CC(C)C(NC(=S)NCc1ccccc1)C(=O)O (centres undefined)	-5	-5	0	-8	31	16	-2	11	.	.
CCOC(=O)C1=CCN(S(=O)(=O)c2ccc(Br)cc2)C1c1ccc(Br)cc1 (centres undefined)	-4	.	0	.	.	.	.	.	.	.
O=C1CCC(OCc2ccccc2)CCN1[C@H](CSc1ccccc1)Cc1ccccc1 (some centres undefined)	35	.	3	.	.	.	.	.	.	.
CCCCNC(=O)CCC(=O)NNc1nc2ccccc2c2nc(-c3ccccc3)nn12	0	-7	3	-26	41	77*	33*	-21	92*	-8
Cc1c2ccccc2nc2c(F)c(N(C)C)c(F)c(F)c12	-3	1	3	5	50*	82*	71*	16	93*	12
COc1ccc(Cl)cc1-c1cc(C(=O)NCc2cccs2)[nH]n1	-19	.	3	.	.	.	.	.	.	.
O=C(OCc1ccccc1)N1Cc2ccnnc2CC1c1ccccc1-c1ccc(C(F)(F)F)cc1 (centres undefined)	-18	.	7	.	.	.	.	.	.	.
C=C(C)COc1ccc2c(C)c(CC(=O)OC)c(=O)oc2c1C	.	9	.	26	37	44	-1	18	.	.
CN(C)Cc1c(C(=O)N/N=C/c2cccc(OCc3c(F)cccc3Cl)c2)nnn1-c1nonc1N	-23	3	4	-5	17	9	.	.	.	.
C=CCN1C(=O)c2n[nH]c(COC)c2C1c1ccc(F)cc1 (centres undefined)	-17	.	2	.	.	.	.	.	.	.
